Assay: organ radiation dose estimates, OLINDA 1.1, ICRP-60
Assay type: in vivo, human
Procedure, shortened: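 Whole-body PET-MR ran as nine scans to 214 min. Organ VOIs were drawn in AMIDE, giving decay-corrected %IA per VOI; remainder = whole body minus measured organs. TIACs came from the exponential model (EXM) in OLINDA 1.1. Per-participant organ doses used 70 kg adult male or 55 kg female models in OLINDA 1.1. Effective dose (mSv) = organ absorbed doses × ICRP-60 tissue weighting factors.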

- Estimated dose, Upper, lower intestine wall (Female n=4, mean±SD): 0.0160±0.0012 mGy/MBq
- Estimated dose, Urinary bladder wall (Female n=4, mean±SD): 0.0588±0.0438 mGy/MBq
- Estimated dose, Uterus (Female n=4, mean±SD): 0.0569±0.0512 mGy/MBq
- Effective dose (whole body) (M1 (326 MBq)): 6.74 mSv
- Estimated absorbed dose, Adrenals (M1 (326 MBq)): 6.51 mGy
- Estimated absorbed dose, Brain (M1 (326 MBq)): 5.63 mGy
- Estimated absorbed dose, Breasts (M1 (326 MBq)): 2.73 mGy
- Estimated absorbed dose, Gallbladder wall (M1 (326 MBq)): 9.08 mGy
- Estimated absorbed dose, Heart wall (M1 (326 MBq)): 8.79 mGy
- Estimated absorbed dose, Kidneys (M1 (326 MBq)): 72.0 mGy
- Estimated absorbed dose, Liver (M1 (326 MBq)): 16.0 mGy
- Estimated absorbed dose, Lower large intestine wall (M1 (326 MBq)): 3.45 mGy
- Estimated absorbed dose, Lungs (M1 (326 MBq)): 19.7 mGy
- Estimated absorbed dose, Muscle (M1 (326 MBq)): 3.00 mGy
- Estimated absorbed dose, Osteogenic cells (M1 (326 MBq)): 4.07 mGy
- Estimated absorbed dose, Pancreas (M1 (326 MBq)): 6.41 mGy
- Estimated absorbed dose, Red marrow (M1 (326 MBq)): 3.42 mGy
- Estimated absorbed dose, Remainder (M1 (326 MBq)): 4.10 mGy
- Estimated absorbed dose, Skin (M1 (326 MBq)): 2.10 mGy
- Estimated absorbed dose, Small intestine (M1 (326 MBq)): 13.8 mGy
- Estimated absorbed dose, Spleen (M1 (326 MBq)): 21.3 mGy
- Estimated absorbed dose, Stomach wall (M1 (326 MBq)): 4.33 mGy
- Estimated absorbed dose, Testes (M1 (326 MBq)): 2.12 mGy
- Estimated absorbed dose, Thymus (M1 (326 MBq)): 16.7 mGy
- Estimated absorbed dose, Thyroid (M1 (326 MBq)): 3.39 mGy
- Estimated absorbed dose, Upper, lower intestine wall (M1 (326 MBq)): 5.37 mGy
- Estimated absorbed dose, Urinary bladder wall (M1 (326 MBq)): 3.65 mGy
- Effective dose (whole body) (M2 (289 MBq)): 5.48 mSv
- Estimated absorbed dose, Adrenals (M2 (289 MBq)): 4.94 mGy
- Estimated absorbed dose, Brain (M2 (289 MBq)): 3.03 mGy
- Estimated absorbed dose, Breasts (M2 (289 MBq)): 2.26 mGy
- Estimated absorbed dose, Gallbladder wall (M2 (289 MBq)): 6.41 mGy
- Estimated absorbed dose, Heart wall (M2 (289 MBq)): 6.46 mGy
- Estimated absorbed dose, Kidneys (M2 (289 MBq)): 37.8 mGy
- Estimated absorbed dose, Liver (M2 (289 MBq)): 16.6 mGy
- Estimated absorbed dose, Lower large intestine wall (M2 (289 MBq)): 2.97 mGy
- Estimated absorbed dose, Lungs (M2 (289 MBq)): 11.0 mGy
- Estimated absorbed dose, Muscle (M2 (289 MBq)): 2.55 mGy
- Estimated absorbed dose, Osteogenic cells (M2 (289 MBq)): 3.58 mGy
- Estimated absorbed dose, Pancreas (M2 (289 MBq)): 4.30 mGy
- Estimated absorbed dose, Red marrow (M2 (289 MBq)): 2.76 mGy
- Estimated absorbed dose, Remainder (M2 (289 MBq)): 3.32 mGy
- Estimated absorbed dose, Skin (M2 (289 MBq)): 1.85 mGy
- Estimated absorbed dose, Small intestine (M2 (289 MBq)): 9.32 mGy
- Estimated absorbed dose, Spleen (M2 (289 MBq)): 7.24 mGy
- Estimated absorbed dose, Stomach wall (M2 (289 MBq)): 3.41 mGy
- Estimated absorbed dose, Testes (M2 (289 MBq)): 2.02 mGy
- Estimated absorbed dose, Thymus (M2 (289 MBq)): 4.68 mGy
- Estimated absorbed dose, Thyroid (M2 (289 MBq)): 2.23 mGy
- Estimated absorbed dose, Upper, lower intestine wall (M2 (289 MBq)): 4.24 mGy
- Estimated absorbed dose, Urinary bladder wall (M2 (289 MBq)): 4.70 mGy
- Effective dose (whole body) (M3 (70.3 MBq)): 1.52 mSv
- Estimated absorbed dose, Adrenals (M3 (70.3 MBq)): 1.21 mGy
- Estimated absorbed dose, Brain (M3 (70.3 MBq)): 0.820 mGy
- Estimated absorbed dose, Breasts (M3 (70.3 MBq)): 0.560 mGy
- Estimated absorbed dose, Gallbladder wall (M3 (70.3 MBq)): 1.35 mGy
- Estimated absorbed dose, Heart wall (M3 (70.3 MBq)): 1.79 mGy
- Estimated absorbed dose, Kidneys (M3 (70.3 MBq)): 12.7 mGy
- Estimated absorbed dose, Liver (M3 (70.3 MBq)): 2.61 mGy
- Estimated absorbed dose, Lower large intestine wall (M3 (70.3 MBq)): 0.670 mGy
- Estimated absorbed dose, Lungs (M3 (70.3 MBq)): 3.91 mGy
- Estimated absorbed dose, Muscle (M3 (70.3 MBq)): 0.605 mGy
- Estimated absorbed dose, Osteogenic cells (M3 (70.3 MBq)): 0.837 mGy
- Estimated absorbed dose, Pancreas (M3 (70.3 MBq)): 1.33 mGy
- Estimated absorbed dose, Red marrow (M3 (70.3 MBq)): 0.662 mGy
- Estimated absorbed dose, Remainder (M3 (70.3 MBq)): 0.780 mGy
- Estimated absorbed dose, Skin (M3 (70.3 MBq)): 0.434 mGy
- Estimated absorbed dose, Small intestine (M3 (70.3 MBq)): 1.61 mGy
- Estimated absorbed dose, Spleen (M3 (70.3 MBq)): 2.28 mGy
- Estimated absorbed dose, Stomach wall (M3 (70.3 MBq)): 0.815 mGy
- Estimated absorbed dose, Testes (M3 (70.3 MBq)): 0.479 mGy
- Estimated absorbed dose, Thymus (M3 (70.3 MBq)): 1.64 mGy
- Estimated absorbed dose, Thyroid (M3 (70.3 MBq)): 0.643 mGy
- Estimated absorbed dose, Upper, lower intestine wall (M3 (70.3 MBq)): 0.879 mGy
- Estimated absorbed dose, Urinary bladder wall (M3 (70.3 MBq)): 1.96 mGy
- Effective dose (whole body) (M4 (153 MBq)): 2.89 mSv
- Estimated absorbed dose, Adrenals (M4 (153 MBq)): 3.04 mGy
- Estimated absorbed dose, Brain (M4 (153 MBq)): 2.44 mGy
- Estimated absorbed dose, Breasts (M4 (153 MBq)): 1.31 mGy
- Estimated absorbed dose, Gallbladder wall (M4 (153 MBq)): 3.80 mGy
- Estimated absorbed dose, Heart wall (M4 (153 MBq)): 1.79 mGy
- Estimated absorbed dose, Liver (M4 (153 MBq)): 2.12 mGy
- Estimated absorbed dose, Lower large intestine wall (M4 (153 MBq)): 2.51 mGy
- Estimated absorbed dose, Lungs (M4 (153 MBq)): 4.01 mGy
- Estimated absorbed dose, Muscle (M4 (153 MBq)): 35.0 mGy
- Estimated absorbed dose, Osteogenic cells (M4 (153 MBq)): 5.85 mGy
- Estimated absorbed dose, Pancreas (M4 (153 MBq)): 1.52 mGy
- Estimated absorbed dose, Red marrow (M4 (153 MBq)): 2.02 mGy
- Estimated absorbed dose, Remainder (M4 (153 MBq)): 1.96 mGy
- Estimated absorbed dose, Skin (M4 (153 MBq)): 4.45 mGy
- Estimated absorbed dose, Small intestine (M4 (153 MBq)): 1.69 mGy
- Estimated absorbed dose, Spleen (M4 (153 MBq)): 2.12 mGy
- Estimated absorbed dose, Stomach wall (M4 (153 MBq)): 1.10 mGy
- Estimated absorbed dose, Testes (M4 (153 MBq)): 7.89 mGy
- Estimated absorbed dose, Thymus (M4 (153 MBq)): 1.19 mGy
- Estimated absorbed dose, Thyroid (M4 (153 MBq)): 7.36 mGy
- Estimated absorbed dose, Upper, lower intestine wall (M4 (153 MBq)): 2.17 mGy
- Estimated absorbed dose, Urinary bladder wall (M4 (153 MBq)): 2.81 mGy
- Effective dose (whole body) (Male n=4, mean±SD): 0.0196±0.0019 mSv/MBq
- Estimated dose, Adrenals (Male n=4, mean±SD): 0.0181±0.00135 mGy/MBq
- Estimated dose, Brain (Male n=4, mean±SD): 0.0135±0.00305 mGy/MBq
- Estimated dose, Breasts (Male n=4, mean±SD): 0.00801±0.000253 mGy/MBq
- Estimated dose, Gallbladder wall (Male n=4, mean±SD): 0.0230±0.00361 mGy/MBq
- Estimated dose, Heart wall (Male n=4, mean±SD): 0.0214±0.00739 mGy/MBq
- Estimated dose, Kidneys (Male n=4, mean±SD): 0.142±0.0804 mGy/MBq
- Estimated dose, Liver (Male n=4, mean±SD): 0.0392±0.0195 mGy/MBq
- Estimated dose, Lower, large intestine wall (Male n=4, mean±SD): 0.0114±0.00246 mGy/MBq
- Estimated dose, Lungs (Male n=4, mean±SD): 0.0446±0.0167 mGy/MBq
- Estimated dose, Muscle (Male n=4, mean±SD): 0.0589±0.100 mGy/MBq
- Estimated dose, Osteogenic cells (Male n=4, mean±SD): 0.0180±0.0114 mGy/MBq
- Estimated dose, Pancreas (Male n=4, mean±SD): 0.0156±0.00485 mGy/MBq
- Estimated dose, Red marrow (Male n=4, mean±SD): 0.0104±0.00124 mGy/MBq
- Estimated dose, Remainder (Male n=4, mean±SD): 0.0117±0.000634 mGy/MBq
- Estimated dose, Skin (Male n=4, mean±SD): 0.0114±0.0101 mGy/MBq
- Estimated dose, Small intestine (Male n=4, mean±SD): 0.0269±0.0137 mGy/MBq
- Estimated dose, Spleen (Male n=4, mean±SD): 0.0340±0.0226 mGy/MBq
- Estimated dose, Stomach wall (Male n=4, mean±SD): 0.0108±0.00294 mGy/MBq
- Estimated dose, Testes (Male n=4, mean±SD): 0.0169±0.0202 mGy/MBq
- Estimated dose, Thymus (Male n=4, mean±SD): 0.0245±0.0190 mGy/MBq
- Estimated dose, Thyroid (Male n=4, mean±SD): 0.0178±0.0175 mGy/MBq
- Estimated dose, Upper, lower intestine wall (Male n=4, mean±SD): 0.0142±0.00181 mGy/MBq
- Estimated dose, Urinary bladder wall (Male n=4, mean±SD): 0.0180±0.00704 mGy/MBq
SMILES: COC(=O)[C@@H](N)CC(=O)Nc1ccc2c(c1)Cc1cc([18F])ccc1-2 [[^18F]RP-115, methyl N^4-(7-[^18F]fluoro-9H-fluoren-2-yl)asparaginate]

Source: publication PMC13170702 (Nuclear medicine and biology, 2025)
